pIC50: −log10 of the molar value.
What follows are molecules tested on MDA-MB-231 (assay: Antiproliferative activity against human MDA-MB-231 cells after 72 hrs by cell titer glo assay). Settings: MDA-MB-231, 72 h.
Format: functional, cell-based
Procedure, shortened: (§1)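 ATCC tumour cells kept in RPMI 1640 with 5% FBS, 2 mM glutamine, streptomycin and amphotericin at 37 °C, 5% CO2. Cells were trypsinised at 70–90% confluence and used only at >95% Trypan blue viability. Seeded at 5000 cells/well, rested 18–24 h, then dosed from DMSO stocks (0.1% DMSO final). ATP luminescence was read after 72 h. IC50 came from dose–response curves of 8 concentrations, four replicates each.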
Molecule `Cn1c(N2N=C(c3ccccc3)CC2c2ccccc2)nc(-c2ccc(Cl)cc2)c(C#N)c1=O` (stereo unspecified) has a pIC50 of 4.54. Molecule `Cn1c(N2N=C(c3ccccc3)CC2c2ccc(Cl)cc2)nc(-c2ccc(Cl)cc2)c(C#N)c1=O` (stereo unspecified) has a pIC50 of 4.60. In the case of `Cn1c(N2N=C(c3ccccc3)CC2c2ccc(F)cc2)nc(-c2ccc(Cl)cc2)c(C#N)c1=O` (stereo unspecified), the pIC50 was 4.68. Molecule `COc1ccc(C2=NN(c3nc(-c4ccc(Cl)cc4)c(C#N)c(=O)n3C)C(c3ccc(OC)cc3)C2)cc1` (stereo unspecified) has a pIC50 of 4.55. `Cn1c(N2N=C(c3ccccc3)CC2c2ccc(F)cc2)nc(-c2ccccc2)c(C#N)c1=O` (stereo unspecified) was tested, and the pIC50 was 4.93. `COc1ccc(C2CC(c3ccccc3)=NN2c2nc(-c3ccccc3)c(C#N)c(=O)n2C)cc1` (stereo unspecified) showed a pIC50 of 4.89. For `COc1ccc(C2CC(c3ccc(Cl)cc3)=NN2c2nc(-c3ccccc3)c(C#N)c(=O)n2C)cc1` (stereo unspecified), the pIC50 was 4.96. In the case of `Cn1c(N2N=C(c3ccccc3)CC2c2ccccc2)nc(-c2ccccc2)c(C#N)c1=O` (stereo unspecified), the pIC50 was 5.40. Molecule `Cn1c(N2N=C(c3ccc(Cl)cc3)CC2c2ccccc2)nc(-c2ccccc2)c(C#N)c1=O` (stereo unspecified) has a pIC50 of 4.97. Molecule `Cc1ccc(C2=NN(c3nc(-c4ccc(Cl)cc4)c(C#N)c(=O)n3C)C(c3ccc(F)cc3)C2)cc1` (stereo unspecified) has a pIC50 of 4.71. `Cn1c(N2N=C(c3ccc(Cl)cc3)CC2c2ccccc2)nc(-c2ccc(Cl)cc2)c(C#N)c1=O` (stereo unspecified) was tested, and the pIC50 was 4.91. `COc1ccc(C2CC(c3ccc(Cl)cc3)=NN2c2nc(-c3ccc(Cl)cc3)c(C#N)c(=O)n2C)cc1` (stereo unspecified) was tested, and the pIC50 was 4.60. For `Cc1ccc(C2=NN(c3nc(-c4ccccc4)c(C#N)c(=O)n3C)C(c3ccc(F)cc3)C2)cc1` (stereo unspecified), the pIC50 was 5.29. Molecule `COc1ccc(C2CC(c3ccccc3)=NN2c2nc(-c3ccc(Cl)cc3)c(C#N)c(=O)n2C)cc1` (stereo unspecified) has a pIC50 of 4.71. With `Cn1c(N2N=C(c3ccccc3)CC2c2ccc(Cl)cc2)nc(-c2ccccc2)c(C#N)c1=O` (stereo unspecified) the pIC50 was 4.55. Work on `COc1ccc(C2=NN(c3nc(-c4ccccc4)c(C#N)c(=O)n3C)C(c3ccc(OC)cc3)C2)cc1` (stereo unspecified) yielded a pIC50 of 4.79.

Each molecule was assayed on MCF7 (assay: Antiproliferative activity against human MCF7 cells after 72 hrs by cell titer glo assay). Settings: MCF7, 72 h.
Format: functional, cell-based
Procedure, shortened: as §1
Molecule `Cn1c(N2N=C(c3ccccc3)CC2c2ccccc2)nc(-c2ccc(Cl)cc2)c(C#N)c1=O` (stereo unspecified) has a pIC50 of 4.46. With `Cn1c(N2N=C(c3ccccc3)CC2c2ccc(Cl)cc2)nc(-c2ccc(Cl)cc2)c(C#N)c1=O` (stereo unspecified) the pIC50 was 4.33. With `Cn1c(N2N=C(c3ccccc3)CC2c2ccc(F)cc2)nc(-c2ccc(Cl)cc2)c(C#N)c1=O` (stereo unspecified) the pIC50 was 4.43. Work on `COc1ccc(C2=NN(c3nc(-c4ccc(Cl)cc4)c(C#N)c(=O)n3C)C(c3ccc(OC)cc3)C2)cc1` (stereo unspecified) yielded a pIC50 of 4.00. With `Cn1c(N2N=C(c3ccccc3)CC2c2ccc(F)cc2)nc(-c2ccccc2)c(C#N)c1=O` (stereo unspecified) the pIC50 was 4.42. Molecule `COc1ccc(C2CC(c3ccccc3)=NN2c2nc(-c3ccccc3)c(C#N)c(=O)n2C)cc1` (stereo unspecified) has a pIC50 of 4.75. Work on `COc1ccc(C2CC(c3ccc(Cl)cc3)=NN2c2nc(-c3ccccc3)c(C#N)c(=O)n2C)cc1` (stereo unspecified) yielded a pIC50 of 5.32. For `Cn1c(N2N=C(c3ccccc3)CC2c2ccccc2)nc(-c2ccccc2)c(C#N)c1=O` (stereo unspecified), the pIC50 was 4.45. With `Cn1c(N2N=C(c3ccc(Cl)cc3)CC2c2ccccc2)nc(-c2ccccc2)c(C#N)c1=O` (stereo unspecified) the pIC50 was 4.91. `Cc1ccc(C2=NN(c3nc(-c4ccc(Cl)cc4)c(C#N)c(=O)n3C)C(c3ccc(F)cc3)C2)cc1` (stereo unspecified) gave a pIC50 of 3.94. Work on `Cn1c(N2N=C(c3ccc(Cl)cc3)CC2c2ccccc2)nc(-c2ccc(Cl)cc2)c(C#N)c1=O` (stereo unspecified) yielded a pIC50 of 4.60. With `COc1ccc(C2CC(c3ccc(Cl)cc3)=NN2c2nc(-c3ccc(Cl)cc3)c(C#N)c(=O)n2C)cc1` (stereo unspecified) the pIC50 was 4.56. Work on `Cc1ccc(C2=NN(c3nc(-c4ccccc4)c(C#N)c(=O)n3C)C(c3ccc(F)cc3)C2)cc1` (stereo unspecified) yielded a pIC50 of 4.64. Work on `COc1ccc(C2CC(c3ccccc3)=NN2c2nc(-c3ccc(Cl)cc3)c(C#N)c(=O)n2C)cc1` (stereo unspecified) yielded a pIC50 of 4.28. `Cn1c(N2N=C(c3ccccc3)CC2c2ccc(Cl)cc2)nc(-c2ccccc2)c(C#N)c1=O` (stereo unspecified) gave a pIC50 of 5.48. For `COc1ccc(C2=NN(c3nc(-c4ccccc4)c(C#N)c(=O)n3C)C(c3ccc(OC)cc3)C2)cc1` (stereo unspecified), the pIC50 was 3.90.

What follows are molecules tested on HT-29 (assay: Antiproliferative activity against human HT-29 cells after 72 hrs by cell titer glo assay). Settings: HT-29, 72 h.
Format: functional, cell-based
Procedure, shortened: as §1
With `Cn1c(N2N=C(c3ccccc3)CC2c2ccccc2)nc(-c2ccc(Cl)cc2)c(C#N)c1=O` (stereo unspecified) the pIC50 was 4.71. With `Cn1c(N2N=C(c3ccccc3)CC2c2ccc(Cl)cc2)nc(-c2ccc(Cl)cc2)c(C#N)c1=O` (stereo unspecified) the pIC50 was 4.82. For `Cn1c(N2N=C(c3ccccc3)CC2c2ccc(F)cc2)nc(-c2ccc(Cl)cc2)c(C#N)c1=O` (stereo unspecified), the pIC50 was 4.86. With `COc1cccc2c1C(=O)c1c(O)c3c(c(O)c1C2=O)C[C@@](O)(C(=O)CO)C[C@@H]3O[C@H]1C[C@H](N)[C@H](O)[C@H](C)O1` [DOXORUBICIN] the pIC50 was 5.56. Molecule `COc1ccc(C2=NN(c3nc(-c4ccc(Cl)cc4)c(C#N)c(=O)n3C)C(c3ccc(OC)cc3)C2)cc1` (stereo unspecified) has a pIC50 of 4.74. `Cn1c(N2N=C(c3ccccc3)CC2c2ccc(F)cc2)nc(-c2ccccc2)c(C#N)c1=O` (stereo unspecified) showed a pIC50 of 5.09. In the case of `COc1ccc(C2CC(c3ccccc3)=NN2c2nc(-c3ccccc3)c(C#N)c(=O)n2C)cc1` (stereo unspecified), the pIC50 was 4.83. `COc1ccc(C2CC(c3ccc(Cl)cc3)=NN2c2nc(-c3ccccc3)c(C#N)c(=O)n2C)cc1` (stereo unspecified) was tested, and the pIC50 was 5.04. With `Cn1c(N2N=C(c3ccccc3)CC2c2ccccc2)nc(-c2ccccc2)c(C#N)c1=O` (stereo unspecified) the pIC50 was 5.60. In the case of `Cn1c(N2N=C(c3ccc(Cl)cc3)CC2c2ccccc2)nc(-c2ccccc2)c(C#N)c1=O` (stereo unspecified), the pIC50 was 5.18. `Cc1ccc(C2=NN(c3nc(-c4ccc(Cl)cc4)c(C#N)c(=O)n3C)C(c3ccc(F)cc3)C2)cc1` (stereo unspecified) gave a pIC50 of 4.98. For `Cn1c(N2N=C(c3ccc(Cl)cc3)CC2c2ccccc2)nc(-c2ccc(Cl)cc2)c(C#N)c1=O` (stereo unspecified), the pIC50 was 5.06. In the case of `COc1ccc(C2CC(c3ccc(Cl)cc3)=NN2c2nc(-c3ccc(Cl)cc3)c(C#N)c(=O)n2C)cc1` (stereo unspecified), the pIC50 was 4.82. Work on `Cc1ccc(C2=NN(c3nc(-c4ccccc4)c(C#N)c(=O)n3C)C(c3ccc(F)cc3)C2)cc1` (stereo unspecified) yielded a pIC50 of 5.34. `COc1ccc(C2CC(c3ccccc3)=NN2c2nc(-c3ccc(Cl)cc3)c(C#N)c(=O)n2C)cc1` (stereo unspecified) gave a pIC50 of 4.96. `Cn1c(N2N=C(c3ccccc3)CC2c2ccc(Cl)cc2)nc(-c2ccccc2)c(C#N)c1=O` (stereo unspecified) showed a pIC50 of 4.72. Work on `COc1ccc(C2=NN(c3nc(-c4ccccc4)c(C#N)c(=O)n3C)C(c3ccc(OC)cc3)C2)cc1` (stereo unspecified) yielded a pIC50 of 5.03.

Each molecule was assayed on A549 (assay: Antiproliferative activity against human A549 cells after 72 hrs by cell titer glo assay). Settings: A549, 72 h.
Format: functional, cell-based
Procedure, shortened: as §1
Work on `Cn1c(N2N=C(c3ccccc3)CC2c2ccccc2)nc(-c2ccc(Cl)cc2)c(C#N)c1=O` (stereo unspecified) yielded a pIC50 of 4.55. In the case of `Cn1c(N2N=C(c3ccccc3)CC2c2ccc(Cl)cc2)nc(-c2ccc(Cl)cc2)c(C#N)c1=O` (stereo unspecified), the pIC50 was 4.61. With `Cn1c(N2N=C(c3ccccc3)CC2c2ccc(F)cc2)nc(-c2ccc(Cl)cc2)c(C#N)c1=O` (stereo unspecified) the pIC50 was 4.56. `COc1cccc2c1C(=O)c1c(O)c3c(c(O)c1C2=O)C[C@@](O)(C(=O)CO)C[C@@H]3O[C@H]1C[C@H](N)[C@H](O)[C@H](C)O1` [DOXORUBICIN] was tested, and the pIC50 was 5.50. `COc1ccc(C2=NN(c3nc(-c4ccc(Cl)cc4)c(C#N)c(=O)n3C)C(c3ccc(OC)cc3)C2)cc1` (stereo unspecified) showed a pIC50 of 4.40. `Cn1c(N2N=C(c3ccccc3)CC2c2ccc(F)cc2)nc(-c2ccccc2)c(C#N)c1=O` (stereo unspecified) was tested, and the pIC50 was 4.41. `COc1ccc(C2CC(c3ccccc3)=NN2c2nc(-c3ccccc3)c(C#N)c(=O)n2C)cc1` (stereo unspecified) was tested, and the pIC50 was 5.75. With `COc1ccc(C2CC(c3ccc(Cl)cc3)=NN2c2nc(-c3ccccc3)c(C#N)c(=O)n2C)cc1` (stereo unspecified) the pIC50 was 5.22. `Cn1c(N2N=C(c3ccccc3)CC2c2ccccc2)nc(-c2ccccc2)c(C#N)c1=O` (stereo unspecified) showed a pIC50 of 4.28. `Cn1c(N2N=C(c3ccc(Cl)cc3)CC2c2ccccc2)nc(-c2ccccc2)c(C#N)c1=O` (stereo unspecified) gave a pIC50 of 4.57. `Cc1ccc(C2=NN(c3nc(-c4ccc(Cl)cc4)c(C#N)c(=O)n3C)C(c3ccc(F)cc3)C2)cc1` (stereo unspecified) was tested, and the pIC50 was 4.45. For `Cn1c(N2N=C(c3ccc(Cl)cc3)CC2c2ccccc2)nc(-c2ccc(Cl)cc2)c(C#N)c1=O` (stereo unspecified), the pIC50 was 4.36. Molecule `COc1ccc(C2CC(c3ccc(Cl)cc3)=NN2c2nc(-c3ccc(Cl)cc3)c(C#N)c(=O)n2C)cc1` (stereo unspecified) has a pIC50 of 4.45. In the case of `Cc1ccc(C2=NN(c3nc(-c4ccccc4)c(C#N)c(=O)n3C)C(c3ccc(F)cc3)C2)cc1` (stereo unspecified), the pIC50 was 5.70. In the case of `COc1ccc(C2CC(c3ccccc3)=NN2c2nc(-c3ccc(Cl)cc3)c(C#N)c(=O)n2C)cc1` (stereo unspecified), the pIC50 was 4.62. With `Cn1c(N2N=C(c3ccccc3)CC2c2ccc(Cl)cc2)nc(-c2ccccc2)c(C#N)c1=O` (stereo unspecified) the pIC50 was 5.49. Molecule `COc1ccc(C2=NN(c3nc(-c4ccccc4)c(C#N)c(=O)n3C)C(c3ccc(OC)cc3)C2)cc1` (stereo unspecified) has a pIC50 of 4.58.
